Experimental data published in paper PMC3206492 (Journal of the American Chemical Society, 2011).

Test system: PBP1b
Assay: In vitro PBP1b transglycosylase assay
Format: biochemical, Escherichia coli
Conditions: peptide up to 200 μM
Procedure, shortened: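 E. coli PBP1b glycan polymerization with heptaprenyl lipid II substrate at 4 μM, run with and without test peptide. Peptidoglycan formation was monitored, and IC50 is the peptide concentration giving half-maximal inhibition of PBP1b activity.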

Substance | inhibition of lipid II polymerization at concentrations up to 200 μM
epilancin 15X | did not demonstrate any inhibitory activity
lactocin S | did not demonstrate any inhibitory activity
sublancin | did not inhibit
